INS-1E GSIS act – GLuc luminescence reporter in INS-1E cells, primary screen for activators of glucose-dependent secretion of insulin; INS-1E GLuc reporter insulin secretion, 2-3 h; activation, % at 16.6 µM; 0.61% of 370,000 active;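 active = lowest replicate activation of at least 40%, so every replicate reaches that level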
Cneo AK release – causes C. neoformans cell lysis | adenylate kinase release luminescence, 4 h; normalised: neutral wells 0, clomiphene wells 100 | lysis activity, % at 15 µM | 0.2% of 360,000 active;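 active = mean lysis activity across replicates of at least 80%, whatever share of replicates individually reach that level; inactive = mean lysis activity below 80%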
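Material: C. neoformans cells | Amount: Yeast cell density of 5 × 10^6 cells/mL | Medium: Fresh YPD growth medium | Dosing: Single dose | Times: Static 4 h at 37 °C with compound, 1 h detection | Detection: AK luminescence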
miR-122 sensor – blocks miR-122 activity in Huh7 sensor cells. Huh7 miR-122 Renilla luciferase sensor, 48 h; neutral wells = 0, positive control = 100. activation (reporter increase), % at 12.5 µM. 0.3% of 340,000 active. AID 602342;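 active = mean replicate activation score at least 90 and every replicate individually at or above 90; inconclusive = only one of the two criteria met; inactive = neither criterion met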;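 also: higher luciferase means less miR-122 activity so hits act as miR-122 inhibitors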
Env fusion inh – blocks HIV Env-driven cell-cell fusion. HeLa-JRFL Env/CEM21 cell fusion, luciferase. inhibition, % at 12.3 µM. 1.1% of 360,000 active;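 active = mean replicate inhibition score of at least 50 and every replicate individually at or above 50; inconclusive = only one of the two criteria met; inactive = mean below 50 and not all replicates reaching 50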
dFosB activator – mouse delta FosB homodimer activation; P13346; purified delta FosB, TAMRA-CDK5 oligo fluorescence polarization; percent of positive-control signal above neutral wells; activation, % at 25 µM; 0.99% of 340,000 active;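 active = mean activation above about 17%, with every replicate also reaching it, limit read from the data, passing the limit was not always enough; inconclusive = only one of the two conditions met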
Target sequence (P13346 whole entry, looked up): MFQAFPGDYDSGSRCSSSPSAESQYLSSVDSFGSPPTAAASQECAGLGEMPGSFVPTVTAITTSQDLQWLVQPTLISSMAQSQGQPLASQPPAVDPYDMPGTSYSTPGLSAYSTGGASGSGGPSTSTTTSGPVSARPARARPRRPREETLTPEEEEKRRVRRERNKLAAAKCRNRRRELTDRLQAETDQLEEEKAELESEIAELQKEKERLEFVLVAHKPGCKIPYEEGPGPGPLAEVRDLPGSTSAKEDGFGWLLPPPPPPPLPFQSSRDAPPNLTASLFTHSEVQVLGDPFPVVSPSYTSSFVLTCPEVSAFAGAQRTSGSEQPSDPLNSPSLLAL
Rtt109 HAT inh – C. albicans Rtt109 histone acetyltransferase inhibition; AID 540336; inhibition, % at 34.9 µM; purified Rtt109/Vps75, ThioGlo CoA-SH fluorescence, 4 h; 0.16% of 330,000 active;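 active = inhibition of at least 50% in every replicate; inconclusive = best replicate reaches 50% inhibition but some replicates fall short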
A number is an active result; [ ] = dose if it differs, or a comment. The list is not random: actives were taken first. Their share in the collection is about 2.4%.

`CCOC(=O)CSc1nc2ccsc2c(=O)n1C1CCN(C(=O)OCC)CC1` gave INS-1E GSIS act inactive, miR-122 sensor inactive, dFosB activator inactive and Rtt109 HAT inh inactive.
COc1ccc(CSc2nncn2C)cc1F was read as INS-1E GSIS act inactive, miR-122 sensor inactive, Env fusion inh 60, dFosB activator inactive and Rtt109 HAT inh inactive.
`CCNc1nc2c(c(=O)[nH]c(=O)n2C)n1Cc1ccc(F)cc1` gave INS-1E GSIS act 49, Cneo AK release inactive, miR-122 sensor inactive, Env fusion inh inactive, dFosB activator inactive and Rtt109 HAT inh inactive.
COc1ccc2c3c([nH]c2c1)[C@H](CO)NCC31CCN(C(=O)Cc2ccncc2)CC1 was read as INS-1E GSIS act inactive.
`CCCCCCCCNS(=O)(=O)CCNCCc1ccccc1` gave INS-1E GSIS act inactive, Cneo AK release inactive, miR-122 sensor inactive, Env fusion inh inactive, dFosB activator inactive and Rtt109 HAT inh inactive.
Screening CCc1ccc(OCC(=O)NC(=S)Nc2ccc(F)cc2)c(Br)c1 returned INS-1E GSIS act 59, Cneo AK release inactive, miR-122 sensor inactive, dFosB activator inactive and Rtt109 HAT inh inactive.
Screening CN1c2ccc(Br)cc2[C@H]2[C@H](CCN2C(=O)C2CCCCC2)[C@H]1CO returned INS-1E GSIS act inactive, Cneo AK release inactive and miR-122 sensor inactive.
For O=C(Nc1ccc(F)cc1)N1CC(=O)N2[C@H](CO)[C@@H](c3ccc(C#Cc4cccnc4)cc3)[C@@H]2C1 the results were INS-1E GSIS act inactive.
Screening c1coc(CNc2c3c(nc4ccccc24)CCC3)c1 returned Cneo AK release inactive, miR-122 sensor inactive, Env fusion inh 75, dFosB activator inactive and Rtt109 HAT inh inactive.
O=S(=O)(N[C@@H]1CC[C@H](CCn2cc(-c3ccccn3)nn2)O[C@@H]1CO)c1cccc(F)c1 was read as INS-1E GSIS act inactive, Cneo AK release inactive and Env fusion inh inactive.
`Brc1ccc(C2=Nc3cccc4cccc(c34)N2)o1` gave Env fusion inh inactive, dFosB activator 23 and Rtt109 HAT inh inactive.
`CC(=O)c1nn(-c2ccc(Br)cc2)cc1C(=O)c1ccccc1` gave INS-1E GSIS act 54, Env fusion inh inactive, dFosB activator inactive and Rtt109 HAT inh inactive.
CNC[C@@H]1OCCCC[C@@H](C)Oc2ccc(NC(=O)c3ccncc3)cc2C(=O)N([C@H](C)CO)C[C@H]1C was read as Cneo AK release inactive, miR-122 sensor inactive and Env fusion inh inactive.
Screening O=c1ccc2[n+]([O-])c3ccc(O)cc3oc-2c1 returned INS-1E GSIS act inactive, Env fusion inh inactive, dFosB activator 40 and Rtt109 HAT inh inactive.
`CO[C@@H]1CN(C)C(=O)c2ccc(NS(=O)(=O)c3cccc(C)c3)cc2OC[C@@H](C)N(Cc2cc(F)ccc2F)C[C@H]1C` gave INS-1E GSIS act inactive, Cneo AK release inactive and Env fusion inh inactive.
CC12CC3CC(C)(C1)CC(C(=O)NNC(=O)c1ccncc1)(C3)C2 was read as INS-1E GSIS act inactive, Cneo AK release inactive, miR-122 sensor inactive, Env fusion inh inactive, dFosB activator inactive and Rtt109 HAT inh inactive.
For COc1ccc(-c2cc(C(=O)Nc3cccnc3Cl)no2)cc1OC the results were INS-1E GSIS act inactive, Cneo AK release inactive, Env fusion inh inactive, dFosB activator inactive and Rtt109 HAT inh inactive.
`CCC(C(=O)NC(C)(C)C)n1c(-c2ccc(C)cc2)nc2ccccc21` (configuration not stated) gave INS-1E GSIS act inactive and Env fusion inh inactive.
For CN(C)CCCN(C(=O)c1ccco1)c1nc2c(F)cccc2s1 the results were INS-1E GSIS act 41, Env fusion inh inactive, dFosB activator inactive and Rtt109 HAT inh inactive.
`CCOC(=O)N1CCC(n2c(SCC(=O)N3CCC(C)CC3)nc3ccccc3c2=O)CC1` gave Cneo AK release inactive, miR-122 sensor inactive, Env fusion inh 54, dFosB activator inactive and Rtt109 HAT inh inactive.
Screening Cc1ccc(S(=O)(=O)Nc2ccc3c(c2)C(=O)N([C@@H](C)CO)C[C@@H](C)[C@@H](CN(C)S(=O)(=O)c2ccc(Cl)cc2)OCCCC[C@H](C)O3)cc1 returned INS-1E GSIS act inactive, Cneo AK release 100.7, miR-122 sensor inactive and Env fusion inh inactive.
Screening O=C(Nc1ccccc1Cc1ccccc1)c1ccccc1NS(=O)(=O)c1ccc(Cl)s1 returned INS-1E GSIS act inactive, Cneo AK release inactive, miR-122 sensor inactive, Env fusion inh 67, dFosB activator inactive and Rtt109 HAT inh inactive.
COC(=O)[C@@]12C[C@@H](CC(=O)NCc3ccc(OC)c(OC)c3)C(=O)N(CCc3ccc(OC)c(OC)c3)C1=CCC(C)(C)C2 was read as INS-1E GSIS act inactive and Env fusion inh 67.1.
O=C(NC1CCCC1)N1CCCCN2[C@H](C1)[C@H](c1ccc(-c3cncnc3)cc1)[C@@H]2CO was read as INS-1E GSIS act inactive, Cneo AK release inactive and miR-122 sensor inactive.
For COc1ccc(NC(=O)Nc2ccc3c(c2)C(=O)N([C@H](C)CO)C[C@H](C)[C@H](CN(C)C(=O)Cc2ccccc2)OCCCC[C@H](C)O3)cc1 the results were INS-1E GSIS act inactive, Cneo AK release 101, miR-122 sensor inactive and Env fusion inh inactive.
For Cc1cc(C(=O)OCC(=O)NC(C)c2ccccc2)c(C)o1 (configuration not stated) the results were INS-1E GSIS act inactive, miR-122 sensor inactive, Env fusion inh inactive, dFosB activator inactive and Rtt109 HAT inh inactive.
For C[C@@H]1CCCCO[C@H](CN(C)S(=O)(=O)c2cn(C)cn2)[C@@H](C)CN([C@H](C)CO)C(=O)c2cc(NC(=O)C3CCCCC3)ccc2O1 the results were INS-1E GSIS act inactive, Cneo AK release inactive, miR-122 sensor inactive and Env fusion inh inactive.
`C[C@H]1CN([C@@H](C)CO)C(=O)c2cc(/C=C/c3ccccc3)cnc2O[C@@H]1CN(C)C(=O)C1CCCCC1` gave INS-1E GSIS act inactive, Cneo AK release inactive, miR-122 sensor inactive and Env fusion inh inactive.
`CCN(Cc1ccccc1)C(=O)c1[nH]c2ccc(OC)cc2c1C` gave INS-1E GSIS act inactive, Cneo AK release inactive, miR-122 sensor 125, Env fusion inh inactive, dFosB activator inactive and Rtt109 HAT inh inactive.
For O=C(C[C@H]1C[C@@H]2c3cc(NC(=O)C4CCC4)ccc3O[C@@H]2[C@H](CO)O1)NCc1ccc2c(c1)OCO2 the results were INS-1E GSIS act inactive, Cneo AK release inactive, miR-122 sensor inactive and Env fusion inh inactive.
`CC1CN(S(=O)(=O)c2cc(C(=O)NC(C)c3cccnc3)ccc2Cl)CC(C)O1` (configuration not stated) gave INS-1E GSIS act 43.3, Cneo AK release inactive, miR-122 sensor inactive, Env fusion inh inactive, dFosB activator inactive and Rtt109 HAT inh inactive.
For COc1cccc(C2NC(=S)NC(C)=C2C(=O)c2ccccc2)c1OC (configuration not stated) the results were INS-1E GSIS act inactive, miR-122 sensor 147.1, Env fusion inh inactive, dFosB activator inactive and Rtt109 HAT inh inactive.

Assay outcomes (PubChem)
